The data set in a line: Toxicity liver stage against HepG2, at 10uM. In kind it is cell-based. Also on record: test concentration 10 uM, cell line HepG2-A16-CD81EGFP. The following applies: human, HepG2-A16-CD81EGFP cells; read-out: INHIBITION
The essentials: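 Uninfected HepG2-A16-CD81EGFP cells, 3 × 10^3 per well, 1536-well, plated on prespotted compound at 10 μM final, parasite-free screening media added to match infected plates; puromycin 10 μM positive, DMSO 0.5% negative; run in parallel with 48 h PbLuc assay at 37 °C, 5% CO2; viability by CellTiter-Glo luminescence, normalized to controls.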

Structures are written as SMILES.

This is an account of results in ChEMBL document CHEMBL4513216, “Probing the Open Global Health Chemical Diversity Library for Multistage-Active Starting Points for Next-Generation Antimalarials” (ACS Infect Dis, 2020).

For `Cc1cc(C)c2cc(CNCc3cccnc3)c3nn(C)c(=O)n3c2c1`, the cytotoxicity at 10 µM is -6.11%. For `CC(c1ccc2c(c1)OCCO2)N(C)C(=O)c1ccnnc1` (stereo not given), the cytotoxicity at 10 µM was 0.94%. `COc1ccc(-c2cn(CCSc3ncn[nH]3)nn2)cn1`: the cytotoxicity at 10 µM is 3.36%. On to `Cc1cccc(C(CNC(=O)NCc2cc[nH]n2)N2CCOCC2)c1` (stereo not given), for which the cytotoxicity at 10 µM is -9.19%. Next, `CC(C)c1noc(CN(Cc2cccs2)C2CC2)n1`: -9.15%. To `CN(C)Cc1cc(C2CCN(C(=O)C3CCCNC3)CC2)nn1C` (stereo not given) belongs -8.67%; to `CC(C)(C)c1cc(NC(=O)CN2CCn3c(nnc3C3CC3)C2)on1`, -4.1%.

Consider `Cc1cnn(C2CCCN(C(=O)c3ccc(O)nc3)C2)c1` (stereo not given), for which the cytotoxicity at 10 µM is -2.78%. Consider `COc1cc(C)nc(N2CCN(C(=O)c3cc(Cl)c[nH]3)CC2)n1`, for which the cytotoxicity at 10 µM was found to be 7.32%.

For `CN(C)c1ccc(CN(CC2CCCO2)C(=O)c2csnn2)cc1` (stereo not given), the cytotoxicity at 10 µM was -1.59%. As for `CN1CCC(c2cccc(Cc3ccccc3)n2)CC1`, the cytotoxicity at 10 µM is -9.24%. `CN(C)c1ncc(NC(=O)c2ccccc2C(F)(F)F)cn1`: the cytotoxicity at 10 µM was -9.66%. Turning to `CC1=C(c2ccc(C(C)C)cc2)S(=O)(=O)N=C1N1CCc2ccccc21`, the cytotoxicity at 10 µM was -16.8%. Turning to `CC(=O)N1CCCN(C(C(=O)O)c2ccccc2OC(F)(F)F)CC1` (stereo not given), the cytotoxicity at 10 µM stood at 15.5%. `CC(C)[C@H]1CN(Cc2ccccn2)C[C@@H]1NS(=O)(=O)C1CC1`: the cytotoxicity at 10 µM is -0.578%. Next, `CC(C)c1nc(CCn2cncn2)n(-c2ccc3c(c2)OCCO3)n1`: 6.52%; `CCC[C@H]1CN(S(=O)(=O)N(C)Cc2ccccc2)C[C@@H]1N`: -138%. For the compound `COC(=O)C(C)(C)C(C)(C)NC(=O)Nc1nnc(-c2ccccn2)s1`, the cytotoxicity at 10 µM amounted to 9.15%. For the compound `Fc1cnc(N2CC3(CCN(CC4CC4)C3)C2)nc1`, the cytotoxicity at 10 µM was -2.73%. Next, `CN1C(=O)[C@@H]2CC[C@H]1CN(Cc1cccc(OCc3ccccn3)c1)C2`: 5.52%; `Cc1ccc(CN(C(=O)NCC2CCS(=O)(=O)C2)C2CC2)o1` (stereo not given): -144%.

For `CNC(=O)[C@@]12CCO[C@@H]1CCN(Cc1cccc(C)c1)C2`, the cytotoxicity at 10 µM is -78.4%. As to `Cc1noc(Cl)c1CC(=O)NCCOc1ccc(F)cc1F`, the cytotoxicity at 10 µM is -2.64%. Take `CCc1nnc(SC2CCCN(c3cnn(C)c3)C2=O)n1C` (stereo not given): the cytotoxicity at 10 µM was 2.68%. Next, `Cc1csc(C(=O)N2CCC(S(C)(=O)=O)CC2)c1`: 2.7%. Take `CN(C1CCN(c2ccccn2)CC1)S(=O)(=O)c1cccs1`: the cytotoxicity at 10 µM stood at 13.3%. Next, `CCc1ncc(CN2CCC3(CCCN(CC4CCC4)C3)C2)cn1` (stereo not given): -7.07%; `CSCC(C)(O)CNS(=O)(=O)c1cccc(C)c1` (stereo not given): -2.85%; `COC(=O)CC1CN(Cc2c(Cl)ccc3cccnc23)CCO1` (stereo not given): 8.36%. Take `Cc1ccc(CN2C[C@@H]3COC[C@H](C(=O)N4CCCCO4)[C@@H]3C2)o1`: the cytotoxicity at 10 µM amounted to 3.37%. As to `CC(=O)Nc1nc(C(=O)N2CCCC2c2noc(C)n2)cs1` (stereo not given), the cytotoxicity at 10 µM was -9.55%. With `CCC(C)N(Cc1cccnc1)C(=O)c1ccc(OC)cc1O` (stereo not given), the cytotoxicity at 10 µM worked out at 8.65%. To `c1cnc(NC2COC3(CCN(Cc4cccs4)CC3)C2)nc1` (stereo not given) belongs 0.603%. For `Cn1cc(C(=O)N2CCCC(n3cccn3)C2)c2ccccc21` (stereo not given), the cytotoxicity at 10 µM was determined as 5.2%. Take `COc1cc(N2C[C@H]3CCC[C@@H](CN(C)C4CC4)[C@H]3C2)ncn1`: the cytotoxicity at 10 µM is -73%. `CC(=O)N1CCc2c(nc(N(C)C)nc2NCCc2cccs2)C1`: the cytotoxicity at 10 µM was -54%.

Take `O=C1CC[C@H]2[C@H](CCN2C(=O)C2CCOCC2)N1Cc1ccncc1`: the cytotoxicity at 10 µM is -2.7%. To `CC(C)(C#N)C(=O)Nc1nccn1Cc1ccc(Br)cc1` belongs -47.5%; to `CC(=O)NCCNC(=O)c1cc(C)ccc1SC1CCCC1`, -41.5%. Turning to `c1cnc(N2CCC3(CCCN(CC4CCCCC4)C3)C2)cn1` (stereo not given), the cytotoxicity at 10 µM is -1.62%.

With `Cc1cc(CN2C[C@@H]3CCCO[C@@H]3[C@H](Nc3ccccn3)C2)no1`, the cytotoxicity at 10 µM is -4.72%. As for `CCc1[nH]c2ccc(CNc3cncc(C(=O)N(C)C)n3)cc2c1C`, the cytotoxicity at 10 µM was 7.59%.

Regarding `COc1ccc(Cc2nnc(NC(=O)C3CC34CCC4)s2)cc1OC` (stereo not given), the cytotoxicity at 10 µM was -2.21%.

On to `COc1ccccc1NC(=O)NCc1nnc(SC)n1C`, for which the cytotoxicity at 10 µM is -0.145%.

`CCC(C)(N)c1nc(=O)c(C(C)C)c(C)[nH]1` (stereo not given): the cytotoxicity at 10 µM was -6.17%. For `Cn1cc(S(=O)(=O)Nc2c(F)cccc2N2CCCC2)cn1`, the cytotoxicity at 10 µM was -4.24%. As for `O=C(NCC(F)(F)F)c1nnn(-c2ccccc2)c1C(F)(F)F`, the cytotoxicity at 10 µM was 4.39%.

For `Cc1ccc(C)c(OCCN(C)C(=O)C2CCCN2C(N)=O)c1C` (stereo not given), the cytotoxicity at 10 µM is -1.01%. With `O=C(c1c2c(NCC3CC3)ncnc2n2ccccc12)N1CCOCC1`, the cytotoxicity at 10 µM was 9.82%. Take `Cn1ccc(C(=O)N(CC(F)(F)F)c2cccc(Cl)c2)cc1=O`: the cytotoxicity at 10 µM is -0.0519%. Turning to `Cn1cc(C(=O)N2CCC(Cc3nccs3)CC2)cn1`, the cytotoxicity at 10 µM was found to be 7.63%. To `O=C(Nc1cccc(N2CCOCC2)c1)N[C@H](CO)c1ccccc1` belongs -8.1%; to `CCCN1CCC2(CC1)CN(C(=O)c1cccnc1)c1ccc(F)cc12`, -104%; to `CCN1CC(C(=O)N(C)Cc2cc3cc(F)ccc3[nH]2)CC1=O` (stereo not given), 0.782%.

As for `O=S(=O)(C1CC1)N1CCC2(CCCN(Cc3ccccn3)C2)CC1`, the cytotoxicity at 10 µM was found to be 5.97%. For the compound `CCN1C(=O)C2(CCOCC2)c2cc(NC(=O)c3cccn3C)ccc21`, the cytotoxicity at 10 µM is -2.13%. Take `COCC1CN(C(=O)[C@H]2CCCO2)Cc2nnn(CC3CC3)c21` (stereo not given in full): the cytotoxicity at 10 µM was -1.59%. Regarding `CC(C)c1noc(CN2CCN(C(=O)c3ccccc3F)CC2)n1`, the cytotoxicity at 10 µM was -8.08%.

For `CCC(C(=O)NCc1noc(Cc2cccs2)n1)n1cccn1` (stereo not given), the cytotoxicity at 10 µM was -1.91%. Turning to `CC(C)c1nc(CN(C)C(=O)CNC(N)=O)cs1`, the cytotoxicity at 10 µM worked out at 17.4%.

Consider `CCn1cc(C(=O)N(C)Cc2c(F)cccc2Cl)cn1`, for which the cytotoxicity at 10 µM is -4.66%. On to `CC(=O)c1ccc(NCc2cc3n(n2)CCCN(S(C)(=O)=O)C3)nc1`, for which the cytotoxicity at 10 µM was determined as 1.02%. In the case of `O=C1C[C@H]2[C@@H](CCN2C(=O)c2cscn2)N1Cc1cccnc1`, the cytotoxicity at 10 µM is -0.184%.

As for `COCCc1noc(CN2CCOC(CN(C)C)C2)n1` (stereo not given), the cytotoxicity at 10 µM was -1.04%. In the case of `CCc1nnc(CN2CCCN(C(=O)c3ccccn3)CC2)o1`, the cytotoxicity at 10 µM is -5.56%. Take `CS(=O)(=O)NC(=O)c1ccn(-c2ccc(Cl)c(Cl)c2)n1`: the cytotoxicity at 10 µM worked out at 6.96%. For `O=C(C1CCCN(Cc2cccc(F)c2)C1)N1CCc2sccc2C1` (stereo not given), the cytotoxicity at 10 µM is -0.23%. Consider `CS(=O)(=O)N1CC2(CCN(C(=O)c3csnn3)CC2)c2ccccc21`, for which the cytotoxicity at 10 µM was determined as 7.88%.

Turning to `CNC(=O)c1ccc(C(=O)N2CCCC2c2cnn(C)c2)cn1` (stereo not given), the cytotoxicity at 10 µM is -6.41%. With `O=C(NCCn1ccnc1)NCc1ccc(N2CCCCCC2)nc1`, the cytotoxicity at 10 µM is 19%. To `Cc1cc(CN(C)C(=O)Nc2cnc3c(c2)c(C)nn3C)no1` belongs 3.77%; to `Cc1nn(C)c2nc(C3CC3)c(Cl)c(C(=O)O)c12`, 7.44%. For the compound `Cc1n[nH]c(C)c1NC(=O)CN1CCn2c(nnc2C(C)C)C1`, the cytotoxicity at 10 µM is -1.03%. Take `Cn1cnc(S(=O)(=O)N2CC3(CCN(c4ccccc4)C3)C2)c1`: the cytotoxicity at 10 µM is -91.7%. As to `CC[C@@H]1N(Cc2ccsc2)CCC[C@]12CCC(=O)N2C`, the cytotoxicity at 10 µM was 10%. On to `O=C(c1ccc(-n2ccnn2)cc1)N(CC1CC1)c1cccnc1`, for which the cytotoxicity at 10 µM was found to be 22.5%. To `Cc1ncnc2c1CCN(C(=O)CN(C)C)CC2` belongs 0.964%. To `Cc1cc(C(=O)N2C[C@@H]3CCCO[C@@H]3[C@H](N(C)C(C)C)C2)c(C)[nH]1` belongs 10.2%; to `Cc1cccc(C2CCCN2C(=O)CCS(C)(=O)=O)c1C` (stereo not given), -0.272%; to `CC1COCCN1Cc1nc(C(C)(C)C)no1` (stereo not given), 4.87%. Consider `Cc1csc(CN(C)C(C)C(=O)N2CCc3ccccc3C2)n1` (stereo not given), for which the cytotoxicity at 10 µM is -11.7%. As to `Cc1cc(C)c2nc(CN3CCC(N4CCOCC4)CC3)cc(O)c2c1`, the cytotoxicity at 10 µM is -0.173%. To `CNC(=O)C1CCN(S(C)(=O)=O)CC1` belongs -4.81%; to `COc1ccc(C(C)=O)c(OCC(=O)NC(C)c2ccc(F)cc2)c1` (stereo not given), 2.68%; to `O=C1COC2(CCN(Cc3ccco3)CC2)CN1CCn1cccn1`, 10.2%. On to `CNC(=O)C1CCCCN1C(=O)C1CCN(S(C)(=O)=O)CC1` (stereo not given), for which the cytotoxicity at 10 µM stood at 6.03%.

Take `O=C(c1ccco1)N1CCO[C@@H]2CN(c3ccccc3)CC[C@@H]2C1`: the cytotoxicity at 10 µM is -67.7%. As for `CC(C)n1nccc1NC(=O)NCCc1nc2ccc(F)cc2n1C`, the cytotoxicity at 10 µM was -7.85%. For the compound `CC(C)Cn1cncc1CNC(=O)c1cccc(CC2CCNCC2)c1`, the cytotoxicity at 10 µM is -4.47%. For `CCCn1cc(CN2CCC(c3[nH]ncc3S(C)(=O)=O)C2)cn1` (stereo not given), the cytotoxicity at 10 µM was 4.27%. `Cc1ccc(CN(C)C(=O)CN2CCCC2c2cnn(C)c2)cc1` (stereo not given): the cytotoxicity at 10 µM was -1.6%. Turning to `CN(C)c1cnnc(N2CCN(C(=O)CCC3CCCCC3)CC2)c1`, the cytotoxicity at 10 µM was -1.65%. Turning to `Cc1cccnc1NC(=O)CNC(=O)c1ccccc1Cl`, the cytotoxicity at 10 µM is -3.36%. Take `CSCCC(=O)N1CCN(CC(O)C(C)(C)C)CC1` (stereo not given): the cytotoxicity at 10 µM was -2.06%. On to `O=C(NCCn1cccc1)C1CCC(=O)N(C2CCCC2)C1` (stereo not given), for which the cytotoxicity at 10 µM was found to be 0.622%.
